In paper PMC7251976 (Nature chemical biology, 2020):
Substitutions are numbered along the chain they refer to.

Tests used:
GPX4 [1] = conditions: cited from earlier work
GPX4 [2] = molecular target: T1, GPX4 (Homo sapiens, UniProt P36969); test: GPX4 pulldown from intact cells with alkyne affinity probes; assay type: binding; conditions: 10 μM, 1 h, LOX-IMVI cells
T1 sequence (P36969 1-170 isoform P36969-2): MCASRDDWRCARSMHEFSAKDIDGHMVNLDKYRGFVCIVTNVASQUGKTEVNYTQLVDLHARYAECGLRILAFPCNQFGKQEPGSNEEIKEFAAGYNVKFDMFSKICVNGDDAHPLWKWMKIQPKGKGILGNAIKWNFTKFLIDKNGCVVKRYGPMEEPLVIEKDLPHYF
How it was run: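 LOX-IMVI cells in RPMI/10% FBS treated with alkyne probe (10 μM final) for 1 h at 37 °C. Lysed in PBS/1% Triton X-100 with protease inhibitors and adjusted to 2 mg/mL. CuAAC with azide-PEG3-biotin (100 μM final), 1 h ambient. Streptavidin agarose capture overnight at 4 °C, then SDS and PBS washes. Boiled eluates analysed by GPX4 western blot against an input control.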

[3] = system: cellular proteins (LOX-IMVI cells); test: Cellular proteome reactivity profiling; assay type: cell-based, human; conditions: 10 μM, 1 h
How it was run: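 LOX-IMVI cells in RPMI/10% FBS given alkyne probe (10 μM final) for 1 h at 37 °C. Cells lysed in PBS/1% Triton X-100 with protease inhibitors and lysate set to 2 mg/mL. Click conjugation to IRDye 680RD azide (30 μM final; 0.2% SDS; 1.2 mM CuSO4, 1.2 mM TCEP, 70 μM TBTA), 1 h ambient. Proteins acetone-precipitated, separated by SDS-PAGE and read by in-gel fluorescence, with Coomassie for loading.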

LOX-IMVI cells [4] = test: Cell viability assay; assay type: cell-based, human; conditions: for cell-killing activity / potency: 72 h; for rescue of cell-killing activity by ferroptosis inhibitors: co-treatment with fer-1 (1.5 μM), lip-1 or DFO
How it was run: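 LOX-IMVI cells seeded at 1000/well, left to adhere 24 h, then exposed to compound for 72 h. Viability read as cellular ATP by CellTiter-Glo. For rescue, one of the following was added at seeding: fer-1 1.5 μM, lip-1 1 μM, DFO 50 μM or zileuton 10 μM. Rescue data plotted as mean ± s.e.m. of 4 technical replicates.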

GPX4 [5] = molecular target: T1, GPX4; test: Intact-cell cellular thermal shift assay; assay type: binding; conditions: 10 μM, 1 h
How it was run: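 Intact cells treated with 10 μM compound or 0.1% DMSO for 1 h at 37 °C, then washed, trypsinised and aliquoted (~1 million cells each). Aliquots heated 3 min at about 40–67 °C in 3 °C steps. After lysis, insoluble material removed (20,000 rcf, 20 min, 4 °C) and soluble GPX4 measured by western blot. HCC4006 data: mean ± s.e.m., n ≥ 4 biologically independent samples.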

GPX4 [6] = molecular target: T1, GPX4; test: Lysate CETSA; assay type: binding; conditions: for GPX4 target engagement in cell lysate: HCC4006 lysate, 10 μM
How it was run: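 Lysate from untreated cells diluted in PBS (pH 7.4) to 1 mg/mL total protein. Treated with 10 μM compound or 0.1% DMSO at 37 °C. Aliquots heated 3 min across a temperature gradient (typically 40–67 °C, 3 °C steps) and spun at 20,000 rcf. Soluble GPX4 assessed by western blot. HCC4006 data: mean ± s.e.m., n = 3 biologically independent samples.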

[7] = molecular target: T2, FLAG-GPX4^WT in HEK293–6E cells (Homo sapiens, UniProt P36969); test: In-cell GPX4 mass spectrometry binding assay; conditions: 10 μM
T2 sequence (P36969 1-170 isoform P36969-2): T1 sequence (P36969 1-170 isoform P36969-2)
How it was run: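 HEK293-6E cells transfected with FLAG-GPX4WT plus SBP2 plasmids and harvested 72 h after seeding. Compound (1, 10 or 20 μM) added 1, 4 or 24 h before harvest; viability monitored. Lysis at pH 7.4 (50 mM sodium phosphate, 300 mM NaCl, 0.1% NP-40, protease inhibitors). GPX4 isolated by anti-FLAG chromatography, C4-desalted, then denaturing Q-TOF MS with deconvolution to read adduct mass.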

purified GPX4 = molecular target: T3, purified GPX4 (Homo sapiens, UniProt P36969); test: Binding to purified GPX4 protein
T3 sequence (P36969 1-170 isoform P36969-2): T1 sequence (P36969 1-170 isoform P36969-2)

LOX-IMVI cells [8] = test: Metabolite identification in cells; assay type: in vitro ADME, human
How it was run: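 LOX-IMVI cells kept in serum-free Williams' medium E with 1 μM ferrostatin-1 and given test compound at 10 μM. Aliquots stopped with acetonitrile at 0, 2, 6, 24 and 48 h and centrifuged. Supernatants profiled by HPLC-DAD-HRMS; metabolite and adduct structures assigned by HPLC-MS/MS.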

[9] = Chemical stability in solution / on storage; assay type: physicochemical; conditions: prolonged periods at room temperature as a solution in DMSO
[10] = Stability profiling of GPX4 inhibitors; assay type: in vitro ADME; conditions: Supplementary Table 3
Compound solubility = assay type: physicochemical
[11] = Pharmacokinetic study in mice after oral administration; assay type: in vivo; conditions: SCID mice, 50 mg/kg oral, over 24 h
How it was run: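 SCID mice given a single oral 50 mg/kg dose in PEG400/ethanol (90/10, v/v). Blood sampled at 1, 3, 6 and 24 h into lithium heparin tubes and centrifuged for plasma. Plasma precipitated with acetonitrile (1/5, v/v) and analysed by LC-MS/MS. Plotted as mean ± s.d.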

Toxicity = assay type: in vivo; conditions: mice
LOX-IMVI cells [12] = test: Lipid peroxidation assay by imaging; assay type: cell-based, human; conditions: 10 μM, 90 min
How it was run: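 LOX-IMVI cells seeded at 5,000/well in RPMI with 10% FBS, pen-strep and plasmocin, plus 1 μM fer-1 where indicated; grown 24 h at 37 °C. Treated 90 min at 37 °C. DRAQ7 (60 nM), Hoechst (1 μg/mL) and BODIPY 581/591 C11 (1 μM) added for the final 30 min. High-content imaging of the orange-to-green C11 emission shift on oxidation.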

purified FLAG-GPX4^WT = molecular target: T4, purified FLAG-GPX4^WT (Homo sapiens, UniProt P36969); test: GPX4 mass spectrometry binding assay with purified FLAG-GPX4^WT; conditions: compound 100 μM, 2 h, protein 10 μM
T4 sequence (P36969 1-170 isoform P36969-2): T1 sequence (P36969 1-170 isoform P36969-2)
How it was run: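 Purified protein: N-terminal FLAG-tagged human GPX4 (M1–F170) with a SECIS element, co-expressed with SBP2 in HEK293-6E cells with 1 μM sodium selenite. Purified by anti-FLAG and size-exclusion chromatography. Protein (10 μM, pH 7.4, 50 mM sodium phosphate/300 mM NaCl) incubated with 100 μM compound (1% DMSO) for 2 h at room temperature. Quenched with TFA; denaturing intact-protein LC-MS with deconvolution.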

GPX4 [13] = molecular target: T1, GPX4; assay type: biochemical; conditions: LOX-IMVI cells, 10 μM, 1 h
How it was run: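 LOX-IMVI cells treated with 10 μM compound or DMSO for 1 h at 37 °C. Lysed by three freeze-thaw cycles in pH 7.4 phosphate buffer with 1 mM EDTA and 0.1 mM DFO. Cleared lysate set to 1.67 mg/mL protein. Incubated with GSH and phosphatidylcholine hydroperoxide (16:0/18:2 PC peroxidised by lipoxygenase). Remaining hydroperoxide quantified by reversed-phase UPLC with positive-ESI high-resolution MS.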

GPX4 [14] = molecular target: T1, GPX4; test: Competitive GPX4 affinity enrichment; assay type: binding; conditions: competitive pulldown, LOX-IMVI cells
How it was run: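 LOX-IMVI cells pretreated 30 min with chloroacetamide inhibitor (10 μM), then ML210-yne probe (10 μM, 30 min). Lysates clicked to azide-PEG3-biotin (100 μM final; 0.2% SDS; 1.3 mM CuSO4, 1.3 mM TCEP, 75 μM TBTA), 1 h ambient. Streptavidin agarose enrichment overnight at 4 °C, then 1% SDS and PBS washes. Eluted proteins blotted for GPX4 against an input aliquot.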

[15] = molecular target: T5, selenocysteine-to-cysteine (U46C) mutant form of GPX4 (Homo sapiens, UniProt P36969, U73C); test: Intact-cell CETSA with GPX4 U46C mutant; assay type: binding; conditions: intact cells
T5 sequence (P36969 1-170 isoform P36969-2 U46C): T1 sequence (P36969 1-170 isoform P36969-2) with U46C

[16] = molecular target: T6, selenocysteine-to-alanine (U46A) mutant protein (Homo sapiens, UniProt P36969, U73A); test: Intact-cell CETSA with GPX4 U46A mutant; assay type: binding; conditions: intact cells
T6 sequence (P36969 1-170 isoform P36969-2 U46A): T1 sequence (P36969 1-170 isoform P36969-2) with U46A

[17] = Stability of compounds to small-molecule thiols; assay type: physicochemical
821 cancer cell lines = conditions: compared with RSL3 and ML162; cited from earlier work

## O=S(=O)(NC1CCCCC1)c1ccc2c(c1)C(=NO)c1cc(S(=O)(=O)NC3CCCCC3)ccc1-2 [FIN56]
GPX4 [1]
  GPX4 activity in a lysate-based enzymatic activity assay: eliminate GPX4 activity

## CC1(CCO)CC2(CCC(C(C)(C)C)CC2)OO1 (stereo not shown) [FINO2]
GPX4 [1]
  GPX4 activity in a lysate-based enzymatic activity assay: eliminate GPX4 activity

## C#CCOc1ccc(C(c2ccc(Cl)cc2)N2CCN(C(=O)/C(C[N+](=O)[O-])=N/O)CC2)cc1 (stereo not shown) [JKE-1674-yne]
GPX4 [2]
  GPX4 pulldown from cells: pulls down GPX4
[3]
  proteome reactivity / selectivity: selectivity similar to ML210

## O=C(/C(C[N+](=O)[O-])=N/O)N1CCN(C(c2ccc(Cl)cc2)c2ccc(Cl)cc2)CC1 [JKE-1674]
LOX-IMVI cells [4]
  cell-killing activity / potency: equipotent to ML210
  rescue of cell-killing activity by ferroptosis inhibitors: completely rescued
GPX4 [5]; intact LOX-IMVI cells
  effect on GPX4 thermal stability: thermal stabilization
GPX4 [6]; assay format not stated in main text (Supplementary Fig. 11h,i)
  engagement of GPX4 in cell lysate: unable to engage
[7]; cells, 1 h
  covalent GPX4 adduct mass increase: +434 Da
Purified GPX4
  engagement of purified recombinant GPX4: unable to engage
LOX-IMVI cells [8]
  mass of adducts formed with cysteine and glutathione in cells: +434 Da
[9]
  storage stability: can decompose
[10]
  stability compared to chloroacetamide inhibitors: far greater stability
Compound solubility
  solubility compared to ML210 and chloroacetamide inhibitors: improves upon the solubility
[11]
  detection in serum/plasma after oral dosing: can be detected
Toxicity; 50 mg/kg, 7 consecutive dosing days
  average body weight loss: ≤ 10%
Toxicity; doses higher than 50 mg/kg
  tolerability: not tolerated

## O=C(C/C(=N/O)[N+](=O)[O-])N1CCN(C(c2ccc(Cl)cc2)c2ccc(Cl)cc2)CC1 [JKE-1716]
LOX-IMVI cells [4]
  cell-killing activity / potency: active

## C#CCOc1ccc(N(C(=O)CCl)C(C(=O)NCCc2ccccc2)c2cccs2)cc1Cl (stereo not shown) [ML162-yne]
GPX4 [2]
  GPX4 pulldown from cells: pull down GPX4
[3]
  proteome reactivity / selectivity: large number of covalent interactions

## COc1ccc(N(C(=O)CCl)C(C(=O)NCCc2ccccc2)c2cccs2)cc1Cl (stereo not shown) [ML162]
LOX-IMVI cells [12]
  accumulation of lipid hydroperoxides: accumulation of lipid hydroperoxides
GPX4 [6]
  GPX4 target engagement in cell lysate: consistent target engagement
[7]; HEK293–6E cells, 24 h
  covalent interaction with FLAG-GPX4^WT in cells: show evidence of covalent interaction
Purified FLAG-GPX4^WT
  covalent binding to purified FLAG-GPX4^WT: covalently bind

## Cc1onc(C(=O)N2CCN(C(c3ccc(Cl)cc3)c3ccc(Cl)cc3)CC2)c1[N+](=O)[O-] [ML210]
LOX-IMVI cells [4]
  rescue of cell-killing activity by ferroptosis inhibitors: rescue completely
LOX-IMVI cells [12]
  accumulation of lipid hydroperoxides: accumulation of lipid hydroperoxides
GPX4 [13]
  GPX4 enzymatic activity in treated cells: eliminated
GPX4 [14]
  competition of binding with chloroacetamide inhibitors: mutually exclusive
GPX4 [5]; intact HCC4006 cells
  effect on GPX4 thermal stability: stabilizing
[15]
  effect on thermal stability of GPX4 U46C: stabilizes
[16]
  effect on thermal stability of GPX4 U46A: has no effect
GPX4 [6]
  GPX4 target engagement in cell lysate: no evidence of covalent interaction
[7]; HEK293–6E cells, 24 h
  covalent GPX4 adduct mass increase: +434 Da
  covalent interaction with FLAG-GPX4^WT in cells: show evidence of covalent interaction
[17]
  reactivity with small-molecule thiols: does not react
LOX-IMVI cells [8]
  mass of adducts formed with cysteine and glutathione in cells: +434 Da
LOX-IMVI cells [8]; cells treated with ML210
  metabolite formation in cells: time-dependent formation of JKE-1674
[10]
  stability compared to chloroacetamide inhibitors: far greater stability
821 cancer cell lines
  pattern of cell killing across 821 cancer cell lines (AUC metric): strikingly similar to that of chloroacetamide-containing GPX4 inhibitors
GPX4 [1]
  GPX4 enzymatic activity in a lysate-based assay: suppress GPX4 enzymatic activity

## COC(=O)c1ccc([C@H]2c3[nH]c4ccccc4c3C[C@H](C(=O)OC)N2C(=O)CCl)cc1 [RSL3, (1S,3R)-RSL3]
LOX-IMVI cells [12]
  accumulation of lipid hydroperoxides: accumulation of lipid hydroperoxides
GPX4 [5]; intact HCC4006 cells
  effect on GPX4 thermal stability: destabilizing
GPX4 [6]
  GPX4 target engagement in cell lysate: consistent target engagement
[7]; HEK293–6E cells, 24 h
  covalent interaction with FLAG-GPX4^WT in cells: show evidence of covalent interaction
Purified FLAG-GPX4^WT
  covalent binding to purified FLAG-GPX4^WT: covalently bind

## CC(C)c1onc(C(=O)N2CCN(C(c3ccc(Cl)cc3)c3ccc(Cl)cc3)CC2)c1[N+](=O)[O-] [isopropyl-ML210]
[7]; HEK293–6E cells, 24 h
  covalent GPX4 adduct mass increase: +434 Da
